Measured values taken from ChEMBL document CHEMBL5724801, “EUbOPEN Chemogenomics Library - Multiplex” (2024).
Where “and” joins values, the source holds several entries; their conditions need not be identical. Equal entries are not always repeated.

Test system: Fibroblast
Assay: Multiplex assay against human fibroblast
Type: toxicity, cell-based
Summary of the method: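 Live cells were stained at seeding with Hoechst33342, BioTracker Green Microtubule Cytoskeleton Dye, MitoTracker Red and Annexin V Alexa Fluor 680, then imaged on a CQ1 microscope at 37°C and 5% CO2 after compound addition. CellPathfinder machine-learning gating split cells into Hoechst high-intensity objects or normal cells. Normal cells were split into healthy, pyknosed or fragmented nuclei, and pyknosed cells into mitotic or apoptotic. Tubulin, mitochondrial-mass and membrane-permeability phenotypes are per cents of healthy-nucleus cells.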

[1] = 12 h, 1 µM, compound concentration 1 uM
[2] = 12 h, 10 µM, compound concentration 10 uM
[3] = 24 h, 1 µM, compound concentration 1 uM
[4] = 24 h, 10 µM, compound concentration 10 uM
[5] = 48 h, 1 µM, compound concentration 1 uM
[6] = 48 h, 10 µM, compound concentration 10 uM

Cc1nn(C)c2nc(NNC(=O)Nc3cc(Cl)nc(Cl)c3)cc(C(C)C)c12
Population Apoptotic (%) [1]: 62% and 37%
Population Fragmented Nuclei (%) [1]: 15% and 31%
Population Healthy Nuclei (%) [1]: 68% and 53%
Population Hoechst High Intensity Objects (%) [1]: 3% and 2%
Population Membrane Permeable-Phenotype (%) [1]: 0%
Population Mitochondria Different-Phenotype (%) [1]: 4% and 7%
Population Mitotic Cells (%) [1]: 37% and 62%
Population Normal (%) [1]: 96% and 97%
Population Pyknosed Nuclei (%) [1]: 15%
Population Tubulin-Different-Phenotype (%) [1]: 27% and 46%
Total Cell Count [1]: 178 and 179
Population Apoptotic (%) [2]: 53% and 21%
Population Fragmented Nuclei (%) [2]: 12% and 33%
Population Healthy Nuclei (%) [2]: 63% and 56%
Population Hoechst High Intensity Objects (%) [2]: 3% and 7%
Population Membrane Permeable-Phenotype (%) [2]: 2% and 5%
Population Mitochondria Different-Phenotype (%) [2]: 15% and 6%
Population Mitotic Cells (%) [2]: 46% and 78%
Population Normal (%) [2]: 96% and 92%
Population Pyknosed Nuclei (%) [2]: 23% and 10%
Population Tubulin-Different-Phenotype (%) [2]: 89%
Total Cell Count [2]: 139 and 140
Population Apoptotic (%) [3]: 59% and 62%
Population Fragmented Nuclei (%) [3]: 18% and 21%
Population Healthy Nuclei (%) [3]: 68%
Population Hoechst High Intensity Objects (%) [3]: 1% and 2%
Population Membrane Permeable-Phenotype (%) [3]: 1% and 2%
Population Mitochondria Different-Phenotype (%) [3]: 3% and 6%
Population Mitotic Cells (%) [3]: 40% and 37%
Population Normal (%) [3]: 98% and 97%
Population Pyknosed Nuclei (%) [3]: 12% and 9%
Population Tubulin-Different-Phenotype (%) [3]: 29% and 50%
Total Cell Count [3]: 176 and 174
Population Apoptotic (%) [4]: 52% and 25%
Population Fragmented Nuclei (%) [4]: 12% and 28%
Population Healthy Nuclei (%) [4]: 69% and 61%
Population Hoechst High Intensity Objects (%) [4]: 4% and 8%
Population Membrane Permeable-Phenotype (%) [4]: 1% and 0%
Population Mitotic Cells (%) [4]: 47% and 75%
Population Normal (%) [4]: 95% and 91%
Population Pyknosed Nuclei (%) [4]: 18% and 9%
Population Tubulin-Different-Phenotype (%) [4]: 95% and 89%
Total Cell Count [4]: 130 and 132
Population Apoptotic (%) [5]: 71% and 57%
Population Fragmented Nuclei (%) [5]: 18% and 34%
Population Healthy Nuclei (%) [5]: 73% and 62%
Population Hoechst High Intensity Objects (%) [5]: 1% and 2%
Population Membrane Permeable-Phenotype (%) [5]: 1% and 2%
Population Mitochondria Different-Phenotype (%) [5]: 2%
Population Mitotic Cells (%) [5]: 28% and 42%
Population Normal (%) [5]: 98% and 97%
Population Pyknosed Nuclei (%) [5]: 7% and 3%
Population Tubulin-Different-Phenotype (%) [5]: 30% and 36%
Total Cell Count [5]: 188 and 184
Population Apoptotic (%) [6]: 93% and 62%
Population Fragmented Nuclei (%) [6]: 16% and 38%
Population Healthy Nuclei (%) [6]: 70% and 56%
Population Hoechst High Intensity Objects (%) [6]: 8% and 3%
Population Membrane Permeable-Phenotype (%) [6]: 2%
Population Normal (%) [6]: 91% and 96%
Population Pyknosed Nuclei (%) [6]: 13% and 5%
Population Tubulin-Different-Phenotype (%) [6]: 96% and 85%
Total Cell Count [6]: 129 and 155

COC(=O)c1ccc2c(c1)NC(=O)/C2=C(\Nc1ccc(N(C)C(=O)CN2CCN(C)CC2)cc1)c1ccccc1 [NINTEDANIB]
Population Apoptotic (%) [1]: 16.28% and 33.33%
Population Fragmented Nuclei (%) [1]: 16.48% and 7.77%
Population Healthy Nuclei (%) [1]: 59.09% and 77.67%
Population Hoechst High Intensity Objects (%) [1]: 0%
Population Membrane Permeable-Phenotype (%) [1]: 6.73% and 3.75%
Population Mitochondria Different-Phenotype (%) [1]: 17.31% and 10%
Population Mitotic Cells (%) [1]: 83.72% and 66.67%
Population Normal (%) [1]: 100%
Population Pyknosed Nuclei (%) [1]: 24.43% and 14.56%
Population Tubulin-Different-Phenotype (%) [1]: 38.46% and 36.88%
Total Cell Count [1]: 176 and 206
Population Apoptotic (%) [2]: 40.91% and 35.76%
Population Fragmented Nuclei (%) [2]: 5.54% and 1.86%
Population Healthy Nuclei (%) [2]: 51.47% and 66.87%
Population Hoechst High Intensity Objects (%) [2]: 0.65% and 0%
Population Membrane Permeable-Phenotype (%) [2]: 29.11% and 30.65%
Population Mitochondria Different-Phenotype (%) [2]: 33.54% and 14.24%
Population Mitotic Cells (%) [2]: 59.09% and 64.24%
Population Normal (%) [2]: 99.35% and 100%
Population Pyknosed Nuclei (%) [2]: 43% and 31.26%
Population Tubulin-Different-Phenotype (%) [2]: 51.27% and 85.14%
Total Cell Count [2]: 309 and 483
Population Apoptotic (%) [3]: 16.22% and 30%
Population Fragmented Nuclei (%) [3]: 15.92% and 9.59%
Population Healthy Nuclei (%) [3]: 65.67% and 76.71%
Population Hoechst High Intensity Objects (%) [3]: 0%
Population Membrane Permeable-Phenotype (%) [3]: 3.79% and 3.57%
Population Mitochondria Different-Phenotype (%) [3]: 8.33% and 10.71%
Population Mitotic Cells (%) [3]: 83.78% and 70%
Population Normal (%) [3]: 100%
Population Pyknosed Nuclei (%) [3]: 18.41% and 13.7%
Population Tubulin-Different-Phenotype (%) [3]: 31.82% and 40.48%
Total Cell Count [3]: 201 and 219
Population Apoptotic (%) [4]: 45.74% and 54.65%
Population Fragmented Nuclei (%) [4]: 5.3% and 6.9%
Population Healthy Nuclei (%) [4]: 59.09% and 71.92%
Population Hoechst High Intensity Objects (%) [4]: 0.75% and 0%
Population Membrane Permeable-Phenotype (%) [4]: 12.18% and 13.36%
Population Mitochondria Different-Phenotype (%) [4]: 45.51% and 32.53%
Population Mitotic Cells (%) [4]: 54.26% and 45.35%
Population Normal (%) [4]: 99.25% and 100%
Population Pyknosed Nuclei (%) [4]: 35.61% and 21.18%
Population Tubulin-Different-Phenotype (%) [4]: 66.67% and 90.75%
Total Cell Count [4]: 266 and 406
Population Apoptotic (%) [5]: 21.43% and 45%
Population Fragmented Nuclei (%) [5]: 19.15% and 12.93%
Population Healthy Nuclei (%) [5]: 74.89% and 78.45%
Population Hoechst High Intensity Objects (%) [5]: 0%
Population Membrane Permeable-Phenotype (%) [5]: 0.57% and 1.65%
Population Mitotic Cells (%) [5]: 78.57% and 55%
Population Normal (%) [5]: 100%
Population Pyknosed Nuclei (%) [5]: 5.96% and 8.62%
Population Tubulin-Different-Phenotype (%) [5]: 23.86% and 42.31%
Total Cell Count [5]: 235 and 232
Population Apoptotic (%) [6]: 60.29% and 65.38%
Population Fragmented Nuclei (%) [6]: 8.47% and 8.93%
Population Healthy Nuclei (%) [6]: 64.11% and 83.57%
Population Hoechst High Intensity Objects (%) [6]: 0%
Population Membrane Permeable-Phenotype (%) [6]: 9.43% and 8.97%
Population Mitochondria Different-Phenotype (%) [6]: 44.65% and 33.45%
Population Mitotic Cells (%) [6]: 39.71% and 34.62%
Population Normal (%) [6]: 100%
Population Tubulin-Different-Phenotype (%) [6]: 58.49% and 91.72%
Total Cell Count [6]: 248 and 347

COc1ccccc1N1CCN(CCCCNC(=O)c2ccc3ccccc3c2)CC1.Cl
Population Apoptotic (%) [1]: 52% and 40%
Population Fragmented Nuclei (%) [1]: 19% and 20%
Population Healthy Nuclei (%) [1]: 68% and 63%
Population Mitotic Cells (%) [1]: 47% and 59%
Population Normal (%) [1]: 95% and 96%
Population Tubulin-Different-Phenotype (%) [1]: 35% and 42%
Total Cell Count [1]: 194 and 148
Population Apoptotic (%) [2]: 58% and 39%
Population Fragmented Nuclei (%) [2]: 32% and 40%
Population Healthy Nuclei (%) [2]: 52% and 34%
Population Mitotic Cells (%) [2]: 41% and 60%
Population Normal (%) [2]: 96% and 89%
Population Tubulin-Different-Phenotype (%) [2]: 79% and 90%
Total Cell Count [2]: 194 and 144
Population Apoptotic (%) [3]: 39% and 60%
Population Fragmented Nuclei (%) [3]: 14% and 26%
Population Healthy Nuclei (%) [3]: 73% and 60%
Population Mitotic Cells (%) [3]: 60% and 40%
Population Normal (%) [3]: 98% and 96%
Population Tubulin-Different-Phenotype (%) [3]: 31% and 40%
Total Cell Count [3]: 193 and 156
Population Apoptotic (%) [4]: 66% and 69%
Population Fragmented Nuclei (%) [4]: 32% and 41%
Population Healthy Nuclei (%) [4]: 56% and 41%
Population Mitotic Cells (%) [4]: 33% and 30%
Population Normal (%) [4]: 95% and 91%
Population Tubulin-Different-Phenotype (%) [4]: 85% and 81%
Total Cell Count [4]: 206 and 154
Population Apoptotic (%) [5]: 42% and 29%
Population Fragmented Nuclei (%) [5]: 21% and 34%
Population Healthy Nuclei (%) [5]: 70% and 54%
Population Mitotic Cells (%) [5]: 57% and 70%
Population Normal (%) [5]: 96% and 95%
Population Tubulin-Different-Phenotype (%) [5]: 38% and 39%
Total Cell Count [5]: 199 and 167
Population Apoptotic (%) [6]: 73% and 75%
Population Fragmented Nuclei (%) [6]: 33% and 38%
Population Healthy Nuclei (%) [6]: 57% and 56%
Population Mitotic Cells (%) [6]: 26% and 25%
Population Tubulin-Different-Phenotype (%) [6]: 89% and 82%
Total Cell Count [6]: 224 and 168
